“Also recorded” adds a separate entry of the source.
Legend:
[1] = system: RBC from WT, HuB3, HA Del and BS KO mice; test: Glutathione oxidation; type: cell-based, mouse
[2] = system: pentose phosphate pathway; test: 1,2,3-13C3-glucose tracing; type: cell-based, mouse
Procedure, shortened: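 Red cells from wild-type, humanized band 3, HA Del (lacking residues 1-11) and BS KO (lacking residues 12-23) mice were stimulated with methylene blue and incubated with 1,2,3-13C3-glucose at 37 °C for 1 h. In rescue arms, cells were preincubated with recombinant band 3 N-terminal peptide (residues 1-56). The read-out was the ratio of lactate isotopologues +3 (glycolysis) and +2 (pentose phosphate pathway), measured by UHPLC-MS.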

[3] = system: RBC cytosol and membrane proteins; type: binding, human; settings: part of macromolecular complexes with direct interactors
GAPDH = test: 15N-HSQC NMR of band 3 peptide 1-56 upon titration of GAPDH; type: binding; settings: 25 °C, 100 or 200 GAPDH (mM in text, μM in legend)
Procedure, shortened: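 15N-HSQC spectra of 15N-labelled recombinant band 3 peptide 1-56 were recorded at 25 °C on a 900 instrument using a standard sequence. Recombinant GAPDH (tetramer) was titrated at 0, 100 and 200 (units as printed are unreliable). Individual residue amide signals were followed across the titration.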

[4] = system: pentose phosphate pathway; type: cell-based, human; settings: RBC lysates, 1,2,3-13C3-glucose 5 mM, 37 °C, 1 h, methylene blue; recombinant peptide
Procedure, shortened: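 Red cell lysates came from the band 3 Neapolis subject (AE1 residues 1-11 absent) and from healthy donors (n=3). Lysates were incubated with 1,2,3-13C3-glucose at 37 °C for 1 h under methylene blue stimulation, with or without recombinant N-terminal band 3 peptide (residues 1-56). Isotopologues were measured by UHPLC-MS to assess pentose phosphate pathway activation.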

[5] = recombinant peptide, 1,2,3-13C3-glucose, methylene blue

Row | Molecule | Glutathione oxidation with MB [1] | Activation of the PPP, methylene blue stimulation, HA Del ([2]; 37 °C, 1 h, HA Del mouse RBC) | Candidate indirect interactors by pull-down followed by crosslinking [3] | Y8 amide signal upon GAPDH titration (GAPDH) | Y46 amide signal upon GAPDH titration (GAPDH) | Rescue of the deficit in PPP activation, band 3 Neapolis [4] | PPP activation and glycolysis with peptide, all mouse strains ([2]; legend of Figure 1I, recombinant peptide, methylene blue) | PPP activation with peptide, BS KO mouse RBC [2, 5] | PPP activation with peptide, HA Del mouse RBC [2, 5]
1 | CN(C)c1ccc2nc3ccc(=[N+](C)C)cc-3sc2c1 [MB, methylene blue, reference compound] | increased glutathione oxidation (GSSG/GSH ratios) | ablated in HA Del mice |  |  |  |  |  |  | 
2 | AE11-56: recombinantly expressed peptide coding for amino acids 1-56 of the N-terminus of band 3 (AE1) (MEELQDDYEDMMEENLEQEEYEDPDIPESQMEEPAAHDTEATATDYHTTSHPGTHK; UniProt P02730 1-56, looked up, fragment) |  |  | peroxiredoxin 2,[51] peroxiredoxin 6, catalase, phosphofructokinase isoforms,[12] proteins 4.1 and 4.2, glucose phosphate isomerase, stomatin, adducin b, carbonic anhydrase 1, and 1-phosphatidylinositol 4,5-bisphosphate phosphodiesterase η-2 | near complete disappearance of the central Y8 amide | no chemical shift perturbations | a defect that was corrected by rescue; also recorded: partially rescued in vitro | increased PPP activation and decreased glycolysis in HA Del mice and further exacerbated responses in all the other strains | higher basal levels and further increases in PPP activation by MB | the defect in PPP activation of HA Del mice was rescued

Source: article PMC8561282 (Haematologica, 2021)
